Experimental data as given in ChEMBL document CHEMBL1165916, “Interactions of 1-methyl-3-phenylpyrrolidine and 3-methyl-1-phenyl-3-azabicyclo[3.1.0]hexane with monoamine oxidase B” (Bioorg Med Chem, 2010).
Active and inactive are the calls of the source. No cut-off for these calls is given here.

How the values were obtained:
[1] = species on record: Papio hamadryas; experiment: Activity at baboon liver mitochondrial MAO-B assessed as H2O2 production at 250 uM after 20 mins
Summary of the method: (§1)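 Baboon liver mitochondria (0.15 mg protein/mL) incubated with substrate and chromogenic solution at 37 °C in 100 mM sodium phosphate, pH 7.4. Reactions stopped at 2.5–20 min with (R)-deprenyl on ice and centrifuged. H2O2 read by peroxidase-coupled spectrophotometric assay against an 11–88 µM calibration. Triplicate, means ± SEM.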

[2] = species on record: Papio hamadryas; experiment: Activity at baboon liver mitochondrial MAO-B assessed as H2O2 production at Vmax concentration after 20 mins
[3] = species on record: Papio hamadryas; experiment: Activity at baboon liver mitochondrial MAO-B assessed as H2O2 production at 500 uM after 20 mins pretreated with MAOB inhibitor (R)-deprenyl
[4] = species on record: Papio hamadryas; experiment: Activity at baboon liver mitochondrial MAO-B assessed as initial rate of H2O2 production after 20 mins assessed per mg of mitochondrial protein
Summary of the method: (§2)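 Incubation time was set within the linear range for each substrate. Stopped with (R)-deprenyl on ice; peroxidase-coupled spectrophotometric read-out. Rates in nmol/min-mg protein, fitted to Michaelis–Menten. Triplicate or duplicate.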

[5] = species on record: Papio hamadryas; experiment: Activity at baboon liver mitochondrial MAO-B assessed as initial rate of H2O2 production after 20 mins; summary of the method: as §2
[6] = species on record: Papio hamadryas; experiment: Ratio of Vmax to Km for baboon liver mitochondrial MAO-B assessed per mg of protein after 20 mins; summary of the method: as §2
[7] = system: Mus musculus; experiment: Neurotoxicity in C57BL/6 mouse assessed as depletion of dopamine level in striatum at 238 umol/kg, ip after 7 days by HPLC-ECD analysis relative to control; assay type: toxicity, organism-based; details: in vivo, 168 h
Summary of the method: (§3)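 Saline controls run alongside. Mice killed by cervical dislocation 7 days later. Striatal dopamine measured by HPLC-ECD, means ± SEM.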

[8] = species on record: Papio hamadryas; experiment: Activity at baboon liver mitochondrial MAO-B assessed as H2O2 production at 500 uM after 6 to 15 mins pretreated with (R)-deprenyl
Summary of the method: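 Mitochondria (0.3 mg protein/mL) were preincubated with (R)-deprenyl at 37 °C in 100 mM sodium phosphate, pH 7.4. They were then added to 500 µM substrate to give 0.15 mg protein/mL, with chromogenic solution, at 37 °C. Reactions were stopped with (R)-deprenyl, and H2O2 was measured by peroxidase-coupled spectrophotometry. Values were compared with fully active controls preincubated without inactivator.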

[9] = species on record: Papio hamadryas; experiment: Activity at baboon liver mitochondrial MAO-B assessed as initial rate of H2O2 production after 8 mins assessed per mg of mitochondrial protein
Summary of the method: (§4)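 Baboon liver mitochondria stored at −70 °C and diluted with phosphate buffer containing 50% glycerol. MAO-B at 0.15 mg protein/mL in 100 mM sodium phosphate, pH 7.4, 37 °C, with eight substrate concentrations spanning two orders of magnitude. Incubation lasted 6 or 8 min (linear period). Stopped with (R)-deprenyl on ice, then centrifuged. H2O2 measured by peroxidase-coupled spectrophotometry against an 11–88 µM calibration. Duplicates; Michaelis–Menten fit gave Km, Vmax (nmol/min-mg), Vmax/Km.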

[10] = species on record: Papio hamadryas; experiment: Activity at baboon liver mitochondrial MAO-B assessed as initial rate of H2O2 production after 8 mins; summary of the method: as §4
[11] = species on record: Papio hamadryas; experiment: Ratio of Vmax to Km for baboon liver mitochondrial MAO-B assessed per mg of protein after 8 mins; summary of the method: as §4
[12] = species on record: Papio hamadryas; experiment: Activity at baboon liver mitochondrial MAO-B assessed as initial rate of H2O2 production after 12.5 mins assessed per mg of mitochondrial protein
Summary of the method: (§5)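 Baboon liver mitochondrial fraction (0.15 mg protein/mL; protein by Bradford) was incubated with substrate in 100 mM sodium phosphate, pH 7.4, at 37 °C for 12.5 min. (R)-Deprenyl (5 mM stock) was added and the samples were placed on ice, then centrifuged. H2O2 was read by peroxidase-coupled spectrophotometry against an 11–88 µM calibration. Initial rates were taken at eight substrate levels, in duplicate. Km and Vmax came from a Michaelis–Menten fit, with rates as nmol H2O2/min-mg protein.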

[13] = species on record: Papio hamadryas; experiment: Activity at baboon liver mitochondrial MAO-B assessed as initial rate of H2O2 production after 12.5 mins; summary of the method: as §5
[14] = species on record: Papio hamadryas; experiment: Ratio of Vmax to Km for baboon liver mitochondrial MAO-B assessed per mg of protein after 12.5 mins; summary of the method: as §5
[15] = system: Mus musculus; experiment: Neurotoxicity in C57BL/6 mouse assessed as depletion of dopamine level in striatum at 167 umol/kg, ip after 7 days by HPLC-ECD analysis relative to control; assay type: toxicity, organism-based; details: in vivo, 168 h; summary of the method: as §3
[16] = species on record: Papio hamadryas; experiment: Activity at baboon liver mitochondrial MAO-B assessed as H2O2 production at 250 uM after 6 to 15 mins pretreated with (R)-deprenyl
[17] = species on record: Papio hamadryas; experiment: Activity at baboon liver mitochondrial MAO-B assessed as initial rate of H2O2 production after 10 mins assessed per mg of mitochondrial protein; summary of the method: as §2
[18] = species on record: Papio hamadryas; experiment: Activity at baboon liver mitochondrial MAO-B assessed as initial rate of H2O2 production after 10 mins; summary of the method: as §2
[19] = species on record: Papio hamadryas; experiment: Ratio of Vmax to Km for baboon liver mitochondrial MAO-B assessed per mg of protein after 10 mins; summary of the method: as §2
[20] = species on record: Papio hamadryas; experiment: Activity at baboon liver mitochondrial MAO-B assessed as initial rate of H2O2 production after 15 mins assessed per mg of mitochondrial protein; summary of the method: as §2
[21] = species on record: Papio hamadryas; experiment: Activity at baboon liver mitochondrial MAO-B assessed as H2O2 production at 250 uM after 15 mins; summary of the method: as §1
[22] = species on record: Papio hamadryas; experiment: Activity at baboon liver mitochondrial MAO-B assessed as H2O2 production at 500 uM after 20 mins; summary of the method: as §1
[23] = species on record: Papio hamadryas; experiment: Activity at baboon liver mitochondrial MAO-B assessed as H2O2 production at Vmax concentration after 15 mins
[24] = species on record: Papio hamadryas; experiment: Activity at baboon liver mitochondrial MAO-B assessed as H2O2 production at 250 uM after 15 mins pretreated with MAOB inhibitor (R)-deprenyl
[25] = species on record: Papio hamadryas; experiment: Ratio of Vmax to Km for baboon liver mitochondrial MAO-B assessed per mg of protein after 15 mins; summary of the method: as §2
[26] = species on record: Papio hamadryas; experiment: Activity at baboon liver mitochondrial MAO-B assessed as initial rate of H2O2 production after 15 mins; summary of the method: as §2
[27] = species on record: Papio hamadryas; experiment: Activity at baboon liver mitochondrial MAO-B assessed as initial rate of H2O2 production after 6 mins assessed per mg of mitochondrial protein; summary of the method: as §4
[28] = species on record: Papio hamadryas; experiment: Activity at baboon liver mitochondrial MAO-B assessed as initial rate of H2O2 production after 6 mins; summary of the method: as §4
[29] = species on record: Papio hamadryas; experiment: Ratio of Vmax to Km for baboon liver mitochondrial MAO-B assessed per mg of protein after 6 mins; summary of the method: as §4

`CN1CCC(c2ccccc2)C1.O=C(O)C(=O)O` (racemic) was tested, and the Activity [1] was “Active”, the Activity [2] was 6% and the Activity [3] was 1.92 µM. The Vmax [4] was 8.37 nmol/min, the Km [5] was 234 µM and the Vmax/Km [6] was 0.04 min⁻¹. It also gave an Activity [7] of 99%.

In the case of `NCc1ccccc1`, the Activity [8] is reported as 5%, the Vmax [9] is reported as 42.4 nmol/min/mg and the Km [10] is reported as 249 µM. For the same molecule, the Vmax/Km [11] was 0.17 min⁻¹.

Work on `CN1CC=C(c2ccccc2)CC1.Cl` yielded an Activity [8] of 5%, a Vmax [12] of 11.7 nmol/min and a Km [13] of 81.8 µM. For the same molecule, the Vmax/Km [14] was 0.14 min⁻¹ and the Activity [15] was 27%.

Molecule `CN1CC=C(c2cccn2C)CC1` has an Activity [16] of 5%, a Vmax [17] of 22.2 nmol/min and a Km [18] of 43.4 µM. The Vmax/Km [19] was 0.51 min⁻¹.

With `CN1CCC(c2ccccc2)CC1` the Vmax [20] was “inactive”.

In the case of `CN1CC2CC2(c2ccccc2)C1.O=C(O)C(=O)O` (racemic), the Activity [21] is reported as 27.3 µM, the Activity [22] is reported as “Active” and the Activity [1] is reported as “Active”. For the same molecule, the Activity [23] was 6%, the Activity [24] was 1.79 µM and the Vmax [20] was 16.9 nmol/min. For the same molecule, the Vmax/Km [25] was 0.11 min⁻¹, the Km [26] was 148 µM and the Activity [7] was 111%.

Work on `CN1CC=C(c2ccccc2)C1` yielded a Vmax [17] of 27.9 nmol/min, a Km [18] of 100 µM and a Vmax/Km [19] of 0.28 min⁻¹.

Molecule `NCCC(=O)c1ccccc1N` has an Activity [8] of 5%, a Vmax [27] of 50 nmol/min/mg and a Km [28] of 58.9 µM. The Vmax/Km [29] was 0.85 min⁻¹.
